Data set [1] deals with Staphylococcus aureus. Description: Antimicrobial activity against Staphylococcus aureus ATCC 25923 assessed as growth inhibition of planktonic forms incubated for 24 hrs. The format is organism-based. The following applies: in vitro. The method in brief: (§1)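 Broth microdilution in tryptic soy broth. Two-fold series 100 to 0.75 μg/mL made from a 1 mg/mL stock in 0.9% NaCl. Inoculum ~10⁶ cfu/mL taken from a 24 h culture, 37 °C 24 h.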

For data set [2], the system named is Staphylococcus aureus. Description: Antimicrobial activity against Staphylococcus aureus ATCC 6538 assessed as growth inhibition of planktonic forms incubated for 24 hrs. The format is organism-based. The following applies: in vitro. The procedure, abridged:
as §1

Data set [3] deals with Staphylococcus epidermidis. Description: Antimicrobial activity against Staphylococcus epidermidis ATCC 12228 assessed as growth inhibition of planktonic forms incubated for 24 hrs. The format is organism-based. The following applies: in vitro. The procedure, abridged:
as §1

Data set [4] has as its system Pseudomonas aeruginosa. As to the kind of experiment: Antimicrobial activity against Pseudomonas aeruginosa ATCC 15442 assessed as growth inhibition of planktonic forms incubated for 24 hrs. The data set is classed as organism-based. The following applies: in vitro. The procedure, abridged:
as §1

Data set [5] has as its system Escherichia coli. As to the kind of experiment: Antimicrobial activity against Escherichia coli ATCC 25922 assessed as growth inhibition of planktonic forms incubated for 24 hrs. The data set is classed as organism-based. The following applies: in vitro. The procedure, abridged: as §1
The test system of data set [6] is Staphylococcus aureus. As to the kind of experiment: Antibiofilm activity against Staphylococcus aureus ATCC 25923 incubated for 24 hrs by crystal violet-staining based assay. The data set is classed as functional. The method in brief: (§2)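 Biofilm prevention: 0.5 McFarland inoculum (2.5 µL) in 100 µL TSB with 2% w/v glucose, compound present from the start over 100–0.1 µg/mL, 37 °C 24 h. Washed with PBS, stained 0.1% w/v crystal violet 30 min, eluted with 33% v/v acetic acid, read at 570 nm. BIC50 (50% inhibition versus untreated control) derived by linear regression; triplicate, repeated at least twice.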

Data set [7] has as its system Staphylococcus aureus. As to the kind of experiment: Antibiofilm activity against Staphylococcus aureus ATCC 6538 incubated for 24 hrs by crystal violet-staining based assay. The data set is classed as functional. The method in brief:
as §2

The test system of data set [8] is Staphylococcus epidermidis. Description: Antibiofilm activity against Staphylococcus epidermidis ATCC 12228 incubated for 24 hrs by crystal violet-staining based assay. The data set is classed as functional. The method in brief: as §2
In data set [9] the test system is Escherichia coli. Description: Antibiofilm activity against Escherichia coli ATCC 25922 incubated for 24 hrs by crystal violet-staining based assay. The data set is classed as functional. The procedure, abridged: as §2
The test system of data set [10] is Bacteria. As to the kind of experiment: Inhibition of recombinant bacterial SrtA at 100 uM using 5-FAM/QXL 520 Sortase as substrate preincubated for 10 mins followed by substrate addition and measured every 5 mins for 60 mins by fluorescence assay. The procedure, abridged:
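FRET kit assay: 2.5 µg/ml recombinant SrtA, 4 µM fluorescent peptide substrate, compound at 100 µM in 1% DMSO. Compound and enzyme added first, then substrate. Fluorescence (Ex/Em 490/520 nm) recorded every 5 min for 60 min. Substrate without enzyme served as negative control and 4-(hydroxymercuri)benzoic acid as positive control.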

Data set [11] concerns Pseudomonas aeruginosa. As to the kind of experiment: Antibiofilm activity against Pseudomonas aeruginosa ATCC 15442 assessed as inhibition of biofilm formation at 100 ug/ml incubated for 24 hrs by crystal violet-staining based assay. The format is functional. The following applies: ATCC 15442, 24 h.
In data set [12] the test system is Staphylococcus aureus. As to the kind of experiment: Antibiofilm activity against Staphylococcus aureus ATCC 25923 assessed as inhibition of biofilm formation at 100 ug/ml incubated for 24 hrs by crystal violet-staining based assay. The format is functional. The following applies: ATCC 25923, 24 h.
Data set [13] has as its system Escherichia coli. Description: Antibiofilm activity against Escherichia coli ATCC 25922 assessed as inhibition of biofilm formation at 100 ug/ml incubated for 24 hrs by crystal violet-staining based assay. The data set is classed as functional. The following applies: ATCC 25922, 24 h.
In data set [14] the test system is Staphylococcus aureus. As to the kind of experiment: Antibiofilm activity against Staphylococcus aureus ATCC 6538 assessed as inhibition of biofilm formation at 100 ug/ml incubated for 24 hrs by crystal violet-staining based assay. The format is functional. The following applies: ATCC 6538, 24 h.
For data set [15], the system named is Pseudomonas aeruginosa. Description: Antibiofilm activity against Pseudomonas aeruginosa ATCC 15442 incubated for 24 hrs by crystal violet-staining based assay. The data set is classed as functional. The method in brief: as §2

Structures are written as SMILES. Activity calls are given as the source filed them. The calls are words filed in the database; no cut-off is given here.

Consider `Br.COc1ccc(OC)c(-c2cn3nc(-c4c[nH]c5ccc(Cl)cc45)sc3n2)c1`, for which the MIC in data set [1], in [2], in data set [3], in [4] and in data set [5] was over 100 µg/mL each time. The MBIC50 in [6] was found to be 24.2 µM; in data set [7], 0.5 µM; in [8] it was 18.9 µM; in data set [9], 91.5 µM. Also, the inhibition result in data set [6], in data set [7], in data set [8] and in [9] was “Dose-dependent effect” each time. Further, in [7], the MBIC90 is 16.2 µg/mL. In addition, the inhibition (as a rule, the relative decrease from the control value, in per cent) in data set [10] is “inactive”. The inhibition at 100 µg/mL in [11] was under 15%.
On to `Cn1cc(-c2nn3cc(-c4ccc(F)cc4)nc3s2)c2cc(Cl)ccc21`, for which the MIC in data set [1], in [2], in [3], in data set [4] and in data set [5] was over 100 µg/mL throughout. Further, the MBIC50 in data set [7] was 50.4 µM; in data set [8], 17 µM. Also, the inhibition result in [7] and in data set [8] was “Dose-dependent effect” in each case. Moreover, the inhibition at 100 µg/mL in data set [12], in data set [11] and in [13] was under 15% in each case.
Turning to `Cn1cc(-c2nn3cc(-c4ccccc4)nc3s2)c2cc(Cl)ccc21`, the MIC in data set [1], in data set [2], in data set [3], in data set [4] and in data set [5] was over 100 µg/mL each time. This compound came in with an MBIC50 in [8] of 36.5 µM. For the same compound, the inhibition result in [8] is “Dose-dependent effect”. Further, the inhibition at 100 µg/mL in data set [12], in data set [14], in [11] and in data set [13] was under 15% throughout.
With `Br.COc1cccc(-c2cn3nc(-c4cn(C)c5ccccc45)sc3n2)c1`, the MIC in data set [1], in [2], in data set [3], in data set [4] and in data set [5] was over 100 µg/mL throughout. The MBIC50 is 1.8 µM in data set [6], 28 µM in [7] and 41.9 µM in data set [8]. This compound also returned an MBIC90 in [6] of 23.3 µg/mL. In addition, the inhibition result in [6], in data set [7] and in data set [8] was “Dose-dependent effect” each time. In [10], the inhibition entry was “inactive”. Also, the inhibition at 100 µg/mL in [11] and in data set [13] was under 15% each time.
As to `Br.COc1cccc(-c2cn3nc(-c4cn(C)c5ccc(Cl)cc45)sc3n2)c1`, the MIC in data set [1], in [2], in data set [3], in data set [4] and in [5] was over 100 µg/mL in each case. In data set [8], this compound returned an MBIC50 of 23.9 µM. In addition, the inhibition result in data set [8] was “Dose-dependent effect”. In addition, the inhibition at 100 µg/mL in [12], in data set [14], in [11] and in data set [13] was under 15% each time.
Regarding `Br.Cn1cc(-c2nn3cc(-c4ccccc4)nc3s2)c2cc(Br)ccc21`, the MIC in data set [1], in data set [2], in data set [3], in data set [4] and in data set [5] was over 100 µg/mL throughout. This compound displayed an MBIC50 in data set [8] of 21.6 µM. The inhibition result in [8] was “Dose-dependent effect”. Further, the inhibition at 100 µg/mL in data set [12], in data set [14], in data set [11] and in data set [13] was under 15% each time.
Take `FC(F)(F)c1ccc(-c2cn3nc(-c4c[nH]c5ccccc45)sc3n2)cc1`: the MIC in [1], in [2], in data set [3], in [4] and in [5] was over 100 µg/mL throughout. For the same compound, the MBIC50 result in [6], in [7], in [8], in [15] and in [9] was “inactive” each time.
Regarding `Br.COc1cccc(-c2cn3nc(-c4c[nH]c5ccc(Br)cc45)sc3n2)c1`, the MIC in data set [1], in data set [2], in data set [3], in data set [4] and in [5] was over 100 µg/mL each time. For the same compound, the MBIC50 entry in data set [6], in data set [7], in data set [8], in [15] and in data set [9] was “inactive” each time.
`Cn1cc(-c2nn3cc(-c4ccc(C(F)(F)F)cc4)nc3s2)c2ccccc21`: the MIC in data set [1], in [2], in [3], in data set [4] and in data set [5] was over 100 µg/mL throughout. The MBIC50 entry in [6], in data set [7], in [8], in data set [15] and in data set [9] was “inactive” each time.
On to `Cn1cc(-c2nn3cc(-c4ccc([N+](=O)[O-])cc4)nc3s2)c2cc(Cl)ccc21`, for which the MIC in data set [1], in [2], in data set [3], in data set [4] and in data set [5] was over 100 µg/mL each time. Further, the MBIC50 worked out at 33 µM in [7] and 78 µM in data set [8]. In addition, the inhibition entry in [7] and in data set [8] was “Dose-dependent effect” each time. In addition, the inhibition at 100 µg/mL in data set [12], in [11] and in data set [13] was under 15% each time.
For the compound `Cn1cc(-c2nn3cc(-c4ccc([N+](=O)[O-])cc4)nc3s2)c2ccccc21`, the MIC in data set [1], in data set [2], in data set [3], in data set [4] and in [5] was over 100 µg/mL in each case. For the same compound, the MBIC50 amounted to 21 µM in data set [6]; 3 µM in [7]; 21 µM in data set [8]; 30.1 µM in data set [15]; 34.3 µM in data set [9]. In addition, the inhibition entry in [6], in data set [7], in data set [8], in [15] and in data set [9] was “Dose-dependent effect” throughout.

The values above are taken from ChEMBL document CHEMBL4339190, “2,6-Disubstituted imidazo[2,1-b][1,3,4]thiadiazole derivatives as potent staphylococcal biofilm inhibitors” (Eur J Med Chem, 2019).
